We go through 15 compounds from ChEMBL document CHEMBL4393670 (J Med Chem, 2019).

One data set has as its system NCI-H23. Put plainly: Cytotoxicity against human NCI-H23 cells after 72 hrs by CellTiter 96 AQueous one solution cell proliferation assay. Type of data set: functional, cell-based. As to conditions: NCI-H23, 72 h. In short, it runs like this:
(§1)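 Cells in RPMI1640 with 10% FBS; H23 plated at 5000, H727, RPMI8226 and the Cfz-resistant subline at 10 000 cells/well. Resistant subline adapted to stepwise Cfz up to 80 nM over ~6 months, kept in 80 nM, then Cfz-free ~1 week before testing.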

The subject of data set [1] is NCI-H727. Put plainly: Cytotoxicity against human NCI-H727 cells after 72 hrs by CellTiter 96 AQueous one solution cell proliferation assay. Type of data set: functional, cell-based. As to conditions: NCI-H727, 72 h. Summed up:
as §1

For data set [2], the target named is T1, Proteasome Macropain subunit MB1 (Homo sapiens, UniProt P28074).
T1 sequence (P28074 whole entry): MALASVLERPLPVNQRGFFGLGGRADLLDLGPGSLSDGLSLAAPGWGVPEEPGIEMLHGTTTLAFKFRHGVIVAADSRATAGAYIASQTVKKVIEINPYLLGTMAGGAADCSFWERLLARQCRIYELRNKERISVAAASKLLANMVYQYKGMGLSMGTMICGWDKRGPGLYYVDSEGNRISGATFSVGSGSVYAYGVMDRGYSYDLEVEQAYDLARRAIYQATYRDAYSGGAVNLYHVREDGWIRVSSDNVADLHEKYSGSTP
Put plainly: Inhibition of 20S proteasome beta5 subunit in human RPMI8226 cell lysate using Suc-LLVY-AMC as substrate pretreated for 1 hr followed by substrate addition and measured at 1 min interval by fluorescence assay. It counts as subcellular.

Data set [3] is described as follows: Cytotoxicity against human RPMI8226/Cfzr cells after 72 hrs by CellTiter 96 AQueous one solution cell proliferation assay. Type of data set: functional, cell-based. As to conditions: RPMI-8226, 72 h. Summed up: as §1
Data set [4] has as its target T2, Proteasome subunit beta type-9 (Homo sapiens, UniProt P28065).
T2 sequence (P28065 whole entry): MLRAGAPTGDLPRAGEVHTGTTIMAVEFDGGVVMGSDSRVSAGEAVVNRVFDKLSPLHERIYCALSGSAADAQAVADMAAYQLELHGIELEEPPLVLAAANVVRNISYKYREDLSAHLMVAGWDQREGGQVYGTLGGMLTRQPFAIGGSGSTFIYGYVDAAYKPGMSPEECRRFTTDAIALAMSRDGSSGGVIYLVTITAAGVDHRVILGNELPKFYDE
Put plainly: Inhibition of purified human 20S immunoproteasome beta1 subunit using Ac-Pro-Ala-Leu-AMC as substrate pretreated for 1 hr followed by substrate addition and measured at 1 min interval by fluorescence assay.

A short description of data set [5]: Selectivity ratio of IC50 for human NCI-H727 cells to IC50 for human NCI-H23 cells. Type of data set: functional.
Data set [6] can be described thus: Selectivity ratio of IC50 for human RPMI8226/Cfzr cells to IC50 for human RPMI8226 cells. Type of data set: functional.
For a further data set, the system named is RPMI-8226. Put plainly: Cytotoxicity against human RPMI8226 cells after 72 hrs by CellTiter 96 AQueous one solution cell proliferation assay. To be noted: RPMI-8226, 72 h. It counts as functional, cell-based. In short, it runs like this: as §1
The species entered for data set [7] is Homo sapiens. Put plainly: Cytotoxicity against human multiple myeloma cells at 10 uM after 48 hrs by CellTiter Glo luminescent cell viability assay. On the technique in general: ATP-based viability assays read luminescence as a measure of living cells.
Data set [8] is filed under the species Homo sapiens. Put plainly: Cytotoxicity against human Btz-resistant multiple myeloma cells at 10 uM after 48 hrs by CellTiter Glo luminescent cell viability assay.
A short description of data set [9]: Half life in patient with relapsed and refractory multiple myeloma. As to conditions: human, in vivo. Type of data set: ADME.
Data set [10] in a line: Stability in Sprague-Dawley rat liver homogenate at 1 uM measured up to 20 mins by LC-MS/MS analysis.
In data set [11] the test system is NCI-H727. Put plainly: Potency index, ratio of carfilzomib IC50 to test compound IC50 for human NCI-H727 cells. Type of data set: functional.
The nature of data set [12]: Potency index, ratio of carfilzomib IC50 to test compound IC50 for human RPMI8226/Cfzr cells. Type of data set: functional.
In data set [13] the target is ATP-dependent translocase ABCB1 (Homo sapiens, UniProt P08183). As to the kind of experiment: Inhibition of P-gp in human RPMI8226/Cfzr cells assessed as potentiation of carfilzomib-induced cytotoxicity at 7.5 uM measured after 72 hrs by CellTiter 96 AQueous one solution cell proliferation assay. Type of data set: cell-based.

SMILES strings stand for the structures. Calls of active or inactive are those of the source. No cut-off for these calls is given here. Residues, ends and D or L forms follow the SMILES beside them. *: point of attachment. Cbz = O=C(OCc1ccccc1)*; Boc = CC(C)(C)OC(=O)*; OBn = c1ccc(CO*)cc1; OtBu = CC(C)(C)O*

Sequence of ATP-dependent translocase ABCB1 (P08183 whole entry): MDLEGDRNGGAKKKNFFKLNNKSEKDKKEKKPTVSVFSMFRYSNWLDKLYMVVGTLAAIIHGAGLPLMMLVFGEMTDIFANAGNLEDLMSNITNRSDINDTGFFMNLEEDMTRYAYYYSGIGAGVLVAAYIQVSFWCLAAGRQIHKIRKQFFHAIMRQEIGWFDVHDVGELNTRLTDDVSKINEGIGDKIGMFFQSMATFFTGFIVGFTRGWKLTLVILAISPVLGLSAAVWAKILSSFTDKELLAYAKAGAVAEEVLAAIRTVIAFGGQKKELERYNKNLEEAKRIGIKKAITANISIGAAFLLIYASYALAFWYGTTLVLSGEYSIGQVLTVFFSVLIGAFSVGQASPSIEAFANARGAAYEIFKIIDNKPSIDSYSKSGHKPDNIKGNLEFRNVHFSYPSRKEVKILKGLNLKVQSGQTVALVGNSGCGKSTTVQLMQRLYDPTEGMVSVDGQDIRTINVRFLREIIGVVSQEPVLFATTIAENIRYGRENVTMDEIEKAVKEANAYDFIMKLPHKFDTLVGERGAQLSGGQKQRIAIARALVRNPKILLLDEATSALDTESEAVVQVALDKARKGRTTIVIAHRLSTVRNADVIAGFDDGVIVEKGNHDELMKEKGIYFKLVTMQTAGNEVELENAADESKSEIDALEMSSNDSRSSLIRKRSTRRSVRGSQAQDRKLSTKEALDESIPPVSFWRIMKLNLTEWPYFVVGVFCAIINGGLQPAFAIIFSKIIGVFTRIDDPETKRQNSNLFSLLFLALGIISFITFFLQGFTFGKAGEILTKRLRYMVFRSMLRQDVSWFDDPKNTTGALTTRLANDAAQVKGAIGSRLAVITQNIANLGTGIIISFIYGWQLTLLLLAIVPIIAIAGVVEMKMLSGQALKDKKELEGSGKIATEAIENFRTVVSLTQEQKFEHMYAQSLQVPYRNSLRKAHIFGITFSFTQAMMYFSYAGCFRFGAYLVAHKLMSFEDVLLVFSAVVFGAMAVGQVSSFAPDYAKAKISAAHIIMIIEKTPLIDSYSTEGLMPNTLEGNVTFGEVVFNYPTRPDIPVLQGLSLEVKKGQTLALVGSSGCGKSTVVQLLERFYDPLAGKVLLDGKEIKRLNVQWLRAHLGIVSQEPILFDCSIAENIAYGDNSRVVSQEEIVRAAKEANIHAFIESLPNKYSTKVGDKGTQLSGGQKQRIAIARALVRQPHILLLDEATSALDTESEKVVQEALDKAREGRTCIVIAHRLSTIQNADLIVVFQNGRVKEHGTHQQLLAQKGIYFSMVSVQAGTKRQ

As to `CCCCCCC(=O)N[C@@H](C)C(=O)N[C@@H](CC(C)C)C(=O)[C@@]1(CO)CO1`, the IC50 – broadly, the concentration that gives 50% inhibition – in the data set with NCI-H23 turned out to be 580 nM; in the data set with NCI-H727 [1], 690 nM; in data set [2], 1700 nM; in [3], 310 nM; in data set [4] it was 36 nM.

Take `CC(C)C[C@H](NC(=O)[C@H](Cc1ccccc1)NC(=O)c1cnccn1)B(O)O` [BORTEZOMIB]: the figures for the IC50 in the data set with NCI-H23 and in the data set on NCI-H727 [1] were 10 nM and 25 nM, respectively. For the same compound, the “Ratio IC50” value in [5] was found to be 2.5.

On to `CC[C@H](C)[C@H](NC(=O)[C@H]([C@@H](C)CC)N(C)C(C)=O)C(=O)N[C@H](C(=O)N[C@@H](CC(C)C)C(=O)[C@@]1(C)CO1)[C@@H](C)O` [EPOXOMYCIN], for which the IC50 in [3] stood at 541 nM; with RPMI-8226, 11 nM. In addition, the “Ratio IC50” value in [6] came out at 49.2.

Regarding `CC(C)C[C@@H](C=O)NC(=O)[C@H](CC(C)C)NC(=O)[C@H](CC(C)C)NC(=O)OCc1ccccc1` [MG-132] (Cbz-Leu-Leu-Leu-aldehyde), the results for the IC50 with NCI-H23 and with NCI-H727 [1] were 480 nM and 980 nM, respectively. The “Ratio IC50” value in [5] stood at 2.

Regarding `CCCCCCC(=O)N[C@@H](C)C(=O)N[C@@H](CC(C)C)C(=O)[C@@]1(CO[Si](C)(C)C(C)(C)C)CO1`, the outcome in the data set filed under Homo sapiens [7] and in the data set filed under Homo sapiens [8] was Active. For the same compound, the IC50 in the data set on NCI-H23 was 3370 nM; with NCI-H727 [1], 5210 nM; in data set [2], more than 10000 nM; in [3], 2140 to 3720 nM; in the data set with RPMI-8226, 2140 nM; in data set [4], 140 nM. Further, the results for the “Ratio IC50” value in [6] and in data set [5] were 1.7 and 1.5, respectively.

Regarding `CC(=O)N[C@@H](CSC(=O)[C@]1([C@@H](O)C(C)C)NC(=O)[C@H](C)[C@@H]1O)C(=O)O` [LACTACYSTIN], the IC50 in the data set on NCI-H23 is 5230 nM; in the data set on NCI-H727 [1], more than 100000 nM. In [5], the “Ratio IC50” value is reported as more than 19.

For the compound `CC(C)C[C@H](NC(=O)[C@H](CCc1ccccc1)NC(=O)CN1CCOCC1)C(=O)N[C@@H](Cc1ccccc1)C(=O)N[C@@H](CC(C)C)C(=O)[C@@]1(C)CO1` [CARFILZOMIB], the IC50 in the data set with NCI-H23 is 18 to 18.3 nM; with NCI-H727 [1] it was 610 to 611 nM; in data set [3], 269 to 270 nM; in the data set on RPMI-8226, 7 nM. Also, in data set [9], the half-life (usually how long it takes for the measured level to halve) is less than 1 h. For the same compound, in data set [10], the Stability result was “Stable”.

Regarding `COCCOCOC[C@]1(C(=O)[C@H](CC(C)C)NC(=O)[C@H](Cc2ccccc2)NC(=O)[C@H](CC(C)C)NC(=O)[C@H](CCc2ccccc2)NC(=O)CN2CCOCC2)CO1`, in data set [2], the IC50 is more than 1000 nM.

As for `COCOC[C@]1(C(=O)[C@H](CC(C)C)NC(=O)[C@H](Cc2ccccc2)NC(=O)[C@H](CC(C)C)NC(=O)[C@H](CCc2ccccc2)NC(=O)CN2CCOCC2)CO1`, the IC50 in data set [2] was more than 1000 nM.

As for `CC(C)C[C@H](NC(=O)[C@H](CCc1ccccc1)NC(=O)CN1CCOCC1)C(=O)N[C@@H](Cc1ccccc1)C(=O)N[C@@H](CC(C)C)C(=O)[C@@]1(CO)CO1`, the “Ratio IC50” value was 10 in the data set with NCI-H727 [11] and 3 in data set [12]. For the same compound, the IC50 amounted to 29.4 nM in the data set with NCI-H23; 61 nM with NCI-H727 [1]; 2.1 nM in data set [2]; 106 nM in data set [3]; 743 nM in data set [4]. In data set [10], the Stability entry was “Stable”.

On to `COC[C@]1(C(=O)[C@H](CC(C)C)NC(=O)[C@H](Cc2ccccc2)NC(=O)[C@H](CC(C)C)NC(=O)[C@H](CCc2ccccc2)NC(=O)CN2CCOCC2)CO1`, for which the IC50 in [2] was more than 1000 nM.

Consider `CC(C)(C)OC(=O)N[C@@H](CC(=O)OCc1ccccc1)C(=O)N[C@@H](CCCCNC(=O)OCc1ccccc1)C(=O)OC(C)(C)C` [REVERSIN 121] (Boc-Asp(OBn)-Lys(Cbz)-OtBu), for which, in [13], the “inhibition (INH)” value is recorded as “Active”.

Take `CCCCCCC(=O)N[C@@H](CO)C(=O)N[C@@H](CC(C)C)C(=O)[C@@]1(COCOCCOC)CO1`: the outcome in the data set listed under Homo sapiens [7] and in the data set listed under Homo sapiens [8] was Active. The IC50 in the data set with NCI-H23 was 3400 nM; in the data set on NCI-H727 [1] it was 4490 nM; in data set [3], 3410 nM; with RPMI-8226, 2080 nM. In addition, the “Ratio IC50” value in data set [6] was found to be 1.6; in [5] it was 1.3.

For `CC(C)C[C@H](NC(=O)[C@H](CCc1ccccc1)NC(=O)CN1CCOCC1)C(=O)N[C@@H](Cc1ccccc1)C(=O)N[C@@H](CC(C)C)C(=O)[C@@]1(COS(C)(=O)=O)CO1`, the IC50 turned out to be 311 nM with NCI-H23, 834 nM with NCI-H727 [1] and 8 nM in [2].

`CC(C)C[C@H](NC(=O)[C@H](CCc1ccccc1)NC(=O)CN1CCOCC1)C(=O)N[C@@H](Cc1ccccc1)C(=O)N[C@@H](CC(C)C)C(=O)[C@@]1(CO[Si](c2ccccc2)(c2ccccc2)C(C)(C)C)CO1`: the IC50 in the data set on NCI-H23 was more than 10000 nM; in the data set with NCI-H727 [1], more than 10000 nM; in data set [2], 112 nM.
